Assay results: ChEMBL document CHEMBL4513216, “Probing the Open Global Health Chemical Diversity Library for Multistage-Active Starting Points for Next-Generation Antimalarials” (ACS Infect Dis, 2020)

Assay: Toxicity liver stage against HepG2, at 10uM
Assay type: cell-based
Parameters: test concentration 10 uM, cell line HepG2-A16-CD81EGFP
Conditions: human, HepG2-A16-CD81EGFP cells; read-out: INHIBITION
Outline: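 Uninfected HepG2-A16-CD81EGFP cells, 3 × 10^3 per well, 1536-well, plated on prespotted compound at 10 μM final, parasite-free screening media added to match infected plates; puromycin 10 μM positive, DMSO 0.5% negative; run in parallel with 48 h PbLuc assay at 37 °C, 5% CO2; viability by CellTiter-Glo luminescence, normalized to controls.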

| Compound | cytotoxicity at 10 µM |
| --- | --- |
| COc1cc2c(cc1CNC(=O)Cc1ccc(C)nc1)OC(C)C2 (stereo not given) | -6.47% |
| COc1ccccc1CC(=O)N1CCCC(n2nc(C)nc2C)C1 (stereo not given) | -4.47% |
| CC(C)[C@@H]1CN(C(=O)CCc2ccc(F)cc2)C[C@H]1C(=O)O | -3.97% |
| CN(Cc1cc(Br)cn1C)C(=O)Cc1cccc(O)c1 | -4.99% |
| O=C(c1c[nH]c(=O)cn1)N1C[C@H]2CC[C@@H](C1)N(Cc1ccccc1)C2 | -126% |
| Cc1cnc2n(c1=O)CC(C(=O)NCc1ccccc1Cl)CS2 (stereo not given) | -1.74% |
| O=C(NCCc1noc(C2CCCC2)n1)c1cn2ccsc2n1 | -0.454% |
| CN(C)C(=O)CN1CCOCC2(CCN(CC3CCOCC3)CC2)C1 | 8.55% |
| CC(NC(=O)NCCCc1n[nH]c(N)c1C#N)c1cccc(Cl)c1 (stereo not given) | -4.14% |
| CN(Cc1ccco1)Cc1cnc2n1CCN(c1ccccn1)CC2 | -0.48% |
| CNC(=O)Cc1ccc(NC(=O)NCc2nc(C)sc2C)cc1 | -4.36% |
| Cn1ncc2c1C(COCC1CC1)CN(C(=O)c1cscn1)C2 (stereo not given) | -76% |
| COCC(=O)N1CCC[C@]2(C(=O)N(C)C)CN(c3ccccn3)C[C@@H]2C1 | -10.1% |
| COCCC(=O)N1CCCC1c1csc(Nc2ncccn2)n1 (stereo not given) | -4.33% |
| CCn1cnnc1CNC(=O)c1cc(F)ccc1OC | -14.3% |
| O=C(NCCc1coc(-c2ccc(F)cc2)n1)NC1CCC(O)CC1 (stereo not given) | 7.96% |
| Cc1cc2c(cc1C)OC(C(=O)NCCNC(=O)C1CCCC1)C2 (stereo not given) | 7.71% |
| Cc1cc(C)c2nc(C)c(C(=O)N3CCC(N4CCCC4)CC3)cc2c1 | -3.19% |
| CCn1ccnc1CN1CCN(CC(=O)NC(=O)NC2CC2)CC1 | -3.3% |
| Cc1nn(C)c(N(C)C)c1CNCc1cccnc1N1CCOCC1 | -141% |
| Cn1cc(C[C@H]2[C@H](O)CCN2CC2CC2)cn1 | -0.516% |
| CCNC(=O)N1CC[C@@H](CC(=O)O)[C@@H](CC2=NCCc3ccccc32)C1 | 2.7% |

| Compound | cytotoxicity at 10 µM |
| --- | --- |
| O=C(O)[C@@H]1CN(Cc2ccc(-c3cc[nH]n3)s2)C[C@H]1C1CC1 | 5.13% |
| Cc1nc(CNC(=O)Nc2ccc3c(c2)CCCN3C)sc1C | -3.68% |
| Cc1cc(N2CCC(n3cc(CN4CCSCC4)nn3)CC2)ccn1 | -12.5% |
| Cc1cccc(CN2CCc3ncnc(C)c3CC2)n1 | -17.4% |
| Cc1nc(CN2CCCn3cnc(COCC4CC4)c3C2)cs1 | 7.04% |
| Cc1nnc(NCC2(c3ccccc3)CCC2)c(C#N)c1C | 19.9% |
| CNS(=O)(=O)c1cccc(C(C)NCc2ccco2)c1 (stereo not given) | 4.61% |
| COCc1n[nH]/c(=N/C(=O)COc2cnc(C)cc2O)s1 | 5.84% |
| O=C(CC1CCCC1)NCCn1nc2ccccn2c1=O | 9.97% |
| Cc1ccccc1N1CC2(CCN(S(=O)(=O)c3cccs3)C2)CC1=O (stereo not given) | 14.1% |
| CC(C)C(=O)N1CCC(C)(c2cc(O)[nH]n2)CC1 | -14.5% |
| Cn1cc(CN2CCO[C@H]3CN(Cc4ccsc4)C[C@H]32)cn1 | -147% |
| COc1ccc(CN(Cc2ccsc2)CC2CCCO2)cn1 (stereo not given) | -6.16% |
| Cc1ccccc1OCCCC(=O)N(C)CCC#N | 2.33% |
| Cn1ccnc1CN1CCC2(CC1)CN(Cc1cccnc1)C(=O)CO2 | 4% |
| COc1ccc(-c2n[nH]cc2C2SCC(=O)Nc3[nH]ncc32)cc1 (stereo not given) | -1.33% |
| O=C(c1cnc[nH]1)N1CCC(Oc2cccnc2)CC1 | 6.87% |
| Cc1cc(C(=O)NCCN2CCC(C)CC2)nn1C(C)(C)C | 13.3% |
| CCc1ncc(CN2CCCN(CC3CC3)C(C(C)C)C2)cn1 (stereo not given) | -6.03% |
| CCNc1nc(C)c(C(=O)N2CCC(C(O)Cc3ccccc3)CC2)s1 (stereo not given) | 13.5% |
| CC(Cn1cccn1)NS(=O)(=O)Cc1ccc(F)cc1 (stereo not given) | 7.28% |
| CN(C)CCN1CCC2(CCN(C(=O)c3cccnc3)CC2)C1=O | 2.61% |

| Compound | cytotoxicity at 10 µM |
| --- | --- |
| Cc1nn(CCO)cc1CN1CCC(N2CCC(O)CC2)CC1 | -0.931% |
| COc1ccc(CCNC(=O)C2CC2)c(Cl)c1 | -2.43% |
| Cc1cnn(CC2CCCN2CC(=O)Nc2cc(C(C)C)no2)c1 (stereo not given) | 4.23% |
| Cc1ccc(C(=O)N2CC(C(N)=O)O[C@H](C)C2)c(F)c1 (stereo not given in full) | -5.43% |
| O=C(NCc1ccc(-n2cncn2)nc1)c1cc[nH]n1 | -7.45% |
| COCCN1CCO[C@@H]2CN(C(=O)Cc3ccccc3)CC[C@@H]2C1 | 4.98% |
| CN(CCN1CCOCC1)C(=O)CCCOCCc1ccccc1 | -1.28% |
| CNc1cncc(C2CCCN2c2cc(C)ncn2)n1 (stereo not given) | -23.3% |
| O=C(c1cccnc1)N1CCOC(CCCc2ccccc2)C1 (stereo not given) | 7.07% |
| CC(C)CC(NC(=O)c1cnn(C)c1)C(=O)Nc1cc[nH]n1 (stereo not given) | -3.38% |
| Cc1c(C(=O)N2CCC(c3nc(C)n4ccsc34)CC2)cnn1C | -4.41% |
| CN(C)S(=O)(=O)Nc1ccc(Oc2ccc3c(c2)OCO3)cc1 | 1.43% |
| O=C(NCc1ccncc1)N1CC(Cc2ccccc2F)C1 | -8.85% |
| CC(C)(NS(C)(=O)=O)c1nc(-c2ccc(F)cc2Cl)no1 | 4.98% |
| NC(=O)c1cn[nH]c1C1CCCN1C(=O)c1ccccn1 (stereo not given) | 0.893% |
| COc1ncc(C2(O)CCN(Cc3cccs3)CC2)c(OC)n1 | 1.9% |
| CN(C)c1ncc(-c2ccc(NC(=O)[C@@H]3CCCCN3)cc2)cn1 | -7.94% |
| CCC1CN(C)c2ccccc2CN1C(=O)Nc1ccc(C)cc1 (stereo not given) | 4.01% |
| COCCN1CC[C@H]2CN(Cc3ccc(C)s3)C[C@@H]2C1=O | -3.72% |
| Cc1nnc(NC(=O)CN2CCc3c(nc(C(C)C)n3C)C2)s1 | -1.94% |
| O=C(NCCN1CCOCC1)c1ccnn1-c1ccc2ccccn12 | 10.9% |
| COC(=O)c1ccc(CN2CCN(Cc3nc(C)no3)CC2)s1 | 4.07% |

| Compound | cytotoxicity at 10 µM |
| --- | --- |
| COCCOCC(=O)NC(C#N)c1cc(Cl)cc(Cl)c1 (stereo not given) | 8.31% |
| CN(C)C(=O)C1(CCCc2ccncc2)CCCN1 (stereo not given) | 0.59% |
| CN(C)C(=O)CN1C[C@@H]2OCCN(c3ncc(F)cn3)[C@@H]2C1 | -0.756% |
| Cc1cc(-c2nccs2)nc(C2CCN(Cc3ccncc3)CC2)n1 | 8.6% |
| O=C(N1CCCO1)[C@@]12CCO[C@@H]1CCN(Cc1ccc(F)cc1)C2 | -6.1% |
| CC(C)S(=O)(=O)N1C[C@@H](O)[C@H](N(C)Cc2ccc(F)cc2)C1 | 2.51% |
| CS(=O)(=O)NCc1nnc2n1CCN(Cc1ccncc1)C2 | -73.6% |
| CCN(CC)S(=O)(=O)CC(=O)Nc1ccsc1 | -2.77% |
| Cc1cc(=O)[nH]c(-c2cccc(CN3CCCN4CCCC4C3)c2)n1 (stereo not given) | 1.46% |
| CCn1nc(C)c2nc(C(C)C)nc(N3CCCCC3)c21 | -7.67% |
| NC(=O)CN(C(=O)Cc1cccc(C(F)(F)F)c1)C1CCCC1 | 3.71% |
| c1cc(-c2noc([C@@H]3CCCN3C3CCC3)n2)cc(N2CCCC2)n1 | 5.94% |
| O=C1CC[C@H](C(=O)Nc2cnn(-c3ccccc3Br)c2)N1 | -2.84% |
| O=C(Nc1ccccc1)N1CCn2c(nnc2C2CCCN2)C1 (stereo not given) | 2.91% |
| COCCN1CCC2(CC1)CN(C(=O)c1cccs1)CCO2 | -14.1% |
| Cc1nc2cc(=O)[nH]n2c(C)c1CNC(=O)C(C)Cc1ccccc1 (stereo not given) | -7.27% |
| Cc1nc(CN2CCC3(CCN(Cc4cnn(C)c4)CC3)C2=O)cs1 | 2.34% |
| CNC(=O)CS(=O)(=O)C1CCN(S(=O)(=O)c2c(F)cccc2F)CC1 | -22% |
| OC1(CN2CCC(Oc3cccc(C(F)(F)F)c3)CC2)CCNC1 (stereo not given) | 1.05% |
| CCN(CC(=O)NC)C(=O)Cc1nc(-c2ccco2)oc1C | 22.8% |
| Cc1nc(CN)cc(NCc2ccccc2-n2cncn2)n1 | 1.88% |
| Cc1cc(C)nc(C2(C)CCCN2CCO)n1 (stereo not given) | -3.89% |

| Compound | cytotoxicity at 10 µM |
| --- | --- |
| CCCOC1CCCN(C(=O)c2ccnnc2)C1 (stereo not given) | -20.6% |
| CNC(=O)CC1COCCN1C(=O)C1(c2ccc(Cl)cc2)CCC1 (stereo not given) | 5.33% |
| Cn1ccc(C(=O)NCCOc2ccc3c(c2)OCO3)cc1=O | 5.97% |
| CN(c1ccc(C(N)=O)nn1)C1CCC1 | 9% |
| O=C1CO[C@@H]2CN(C(=O)CCc3ccccc3)C[C@H]2N1 | 6.06% |
| COCC1CC2(CCN(Cc3ccc(C)o3)CC2)CN1C(C)C (stereo not given) | -2.42% |
| Cc1cnn(CC2CCCN2Cc2nc3ccccc3c(=O)[nH]2)c1 (stereo not given) | -4.82% |
| CCOCCN(CCOCC)c1nc(C)nc2sccc12 | -126% |
| CN(C)C(=O)CN1C[C@H]2CCN(C(=O)c3ccncc3)CC[C@H]2S1(=O)=O | -1.55% |
| Cc1ccc(CN2CC[C@@H](NC(=O)c3cccnc3)[C@H](O)C2)s1 | -2.68% |
| CCCc1nc(NCCCOCC)c2c(n1)c(C)nn2CC | 21.6% |
| Cc1cccc(CN2C[C@H]3CCC[C@@]3(COCc3csc(C)n3)C2)n1 | 14.3% |
| Cc1n[nH]c(C)c1C1CCCN1C(=O)c1cc(Br)c[nH]1 (stereo not given) | -4.08% |
| CNC(=O)C1(C)CCCN1Cc1cnn(C)c1C (stereo not given) | 5.45% |
| CCn1ccnc1CN1CCCN(C(=O)c2cccn2C)CC1 | -8.93% |
| Cn1cnc2c1CCN(CC(=O)NC1CCCCNC1=O)C2 (stereo not given) | -5.97% |
| Cn1nc2c(cc1=O)CN(Cc1nc(-c3ccoc3)no1)CC2 | 7.72% |
| CO[C@@H]1CCN(c2ncc(F)cn2)[C@@H]2CN(Cc3cccnc3)C[C@@H]21 | 11.8% |
| O=C(C[C@@H]1COC[C@H]2CN(C(=O)c3ccccn3)C[C@@H]12)N1CCCC1 | -104% |
| CSCC(=O)N1CCOC(c2nc(C)n[nH]2)C1 (stereo not given) | 0.986% |
| CCc1nnc(Nc2cccc(C3CCN(C)CC3)n2)s1 | -28.6% |
| c1cc(-c2cnccn2)cc(-c2ccn(CCN3CCCC3)n2)c1 | -11.5% |
